Measurements taken from ChEMBL document CHEMBL3745598, “Synthesis and biological evaluation of disubstituted amidoxanthones as potential telomeric G-quadruplex DNA-binding and apoptosis-inducing agents” (Bioorg Med Chem, 2016).
Calls of active or inactive are those of the source. The calls are words filed in the database; no cut-off is given here.

Legend:
A549 = assay: Antiproliferative activity against human A549 cells after 44 hrs by MTT assay; assay type: functional, cell-based; conditions: for IC50: A549, 44 h
Outline: (§1)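 HeLa, A549, SGC-7901 and MCF-7 cells seeded at 5 × 10^4 per well in DMEM at 37 °C, 5% CO2, incubated overnight. Cells were then treated at […], with 0.5% DMSO as control. MTT added for 4 h at 37 °C, formazan dissolved in DMSO, absorbance read at 570 nm. Inhibition % = (1 − Atreatment/Acontrol) × 100. Triplicate wells, each experiment repeated at least three times.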

[1] = (§2) Antiproliferative activity against human SGC7901 cells after 44 hrs by MTT assay; assay type: functional, cell-based; conditions: SGC-7901, 44 h; outline: as §1
SGC-7901 = assay: as §2; assay type: functional, cell-based; outline: as §1
HeLa [2] = assay: Induction of apoptosis in human HeLa cells assessed as chromatin condensation after 24 hrs by AO/EB staining-based fluorescent microscopic analysis; assay type: functional, cell-based
Outline: (§3)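 HeLa monolayers were grown in 24-well plates and exposed for 24 h at 0, 5, 10, 20 and 40 µM. Cells were stained 10 min with AO/EB dye mix (100 µg/mL each) and washed with PBS. Morphology was then viewed by fluorescence microscopy: chromatin condensation, nuclear fragmentation, and membrane integrity.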

MCF7 = assay: Antiproliferative activity against human MCF7 cells after 44 hrs by MTT assay; assay type: functional, cell-based; conditions: for IC50: MCF7, 44 h; outline: as §1
HeLa [3] = assay: Induction of apoptosis in human HeLa cells assessed as nuclear fragmentation after 24 hrs by AO/EB staining-based fluorescent microscopic analysis; assay type: functional, cell-based; outline: as §3
HeLa [4] = assay: Antiproliferative activity against human HeLa cells after 44 hrs by MTT assay; assay type: functional, cell-based; outline: as §1
Homo sapiens [5] = species on record: Homo sapiens; assay: Binding affinity to HTG21 G-quadruplex DNA assessed as transition temperature using Na+ buffer at 1:1 compound to DNA ratio by CD spectrometric analysis (reference value: 55.1 degC)
Outline: (§4)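 CD melting of HTG21 at 5 µM with ligand at 5 µM (1:1). Buffer was Tris–HCl 10 mM, pH 7.4, containing KCl or NaCl. Signal was monitored at 295 nm and curves were normalized to obtain the melting temperature. HTG21 was pre-annealed at 95 °C for 5 min, cooled slowly, and held at 4 °C overnight.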

HeLa [6] = assay: Induction of apoptosis in human HeLa cells assessed as early apoptotic cells at 10 uM after 24 hrs by annexin V-FITC/propidium iodide staining-based flow cytometric analysis (reference value: 0.11%); assay type: functional
Outline: (§5)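 HeLa cells were seeded at 3 × 10^5 per well in DMEM at 37 °C, 5% CO2, and treated with 0, 10, 20 or 40 µM for 24 h. Cells were trypsinized, washed in cold PBS, resuspended in binding buffer, and stained with Annexin V-FITC plus PI for 20 min in the dark. Flow cytometry quadrants defined early (Annexin+/PI−) and late (Annexin+/PI+) apoptotic cells.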

Homo sapiens [7] = species on record: Homo sapiens; assay: Binding affinity to HTG21 G-quadruplex DNA assessed as transition temperature using K+ buffer at 1:1 compound to DNA ratio by CD spectrometric analysis (reference value: 64.6 degC); outline: as §4
HeLa [8] = assay: Induction of apoptosis in human HeLa cells assessed as late apoptotic cells at 40 uM after 24 hrs by annexin V-FITC/propidium iodide staining-based flow cytometric analysis (reference value: 0.36%); assay type: functional; outline: as §5
HeLa [9] = assay: Induction of apoptosis in human HeLa cells assessed as late apoptotic cells at 20 uM after 24 hrs by annexin V-FITC/propidium iodide staining-based flow cytometric analysis (reference value: 0.36%); assay type: functional; outline: as §5
HeLa [10] = assay: Induction of apoptosis in human HeLa cells assessed as late apoptotic cells at 10 uM after 24 hrs by annexin V-FITC/propidium iodide staining-based flow cytometric analysis (reference value: 0.36%); assay type: functional; outline: as §5
HeLa [11] = assay: Induction of apoptosis in human HeLa cells assessed as early apoptotic cells at 40 uM after 24 hrs by annexin V-FITC/propidium iodide staining-based flow cytometric analysis (reference value: 0.11%); assay type: functional; outline: as §5
Homo sapiens [12] = species on record: Homo sapiens; assay: Binding affinity to HTG21 G-quadruplex DNA assessed as hypochromicity by electronic absorption spectroscopic analysis
Outline: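 Absorption titration with ligand fixed at […] and HTG21 added at […], in Tris–HCl 10 mM, pH 7.4, containing KCl or NaCl. HTG21 was annealed at 95 °C for 5 min, cooled slowly, and held at 4 °C overnight. Absorbance decrease was followed. Binding constant was taken from a plot of [DNA]/(εa−εf) versus [DNA].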

Homo sapiens [13] = species on record: Homo sapiens; assay: Binding affinity to HTG21 G-quadruplex DNA at 5 uM by fluorescence emission spectroscopic analysis
Outline: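 Fluorescence emission titration with ligand fixed at […] and annealed HTG21 varied up to […]. Buffer was Tris–HCl 10 mM, pH 7.4, containing KCl or NaCl. Quenching was plotted as F0/F versus [HTG21]/[compound] and fitted.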

Calf thymus DNA [14] = assay: Binding affinity to calf thymus DNA assessed as hypochromicity by electronic absorption spectroscopic analysis; assay type: nucleic-acid assay; conditions: Bos taurus
HeLa [15] = assay: Induction of apoptosis in human HeLa cells assessed as early apoptotic cells at 20 uM after 24 hrs by annexin V-FITC/propidium iodide staining-based flow cytometric analysis (reference value: 0.11%); assay type: functional; outline: as §5
Calf thymus DNA [16] = assay: Binding affinity to calf thymus DNA at 5 uM by fluorescence emission spectroscopic analysis; assay type: nucleic-acid assay; conditions: Bos taurus
Homo sapiens [17] = species on record: Homo sapiens; assay: Binding affinity to HT6 G-quadruplex DNA at 0.5 to 1 compound to DNA ratio by NMR spectroscopic analysis
Outline: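 1H NMR at 25 °C on d(TTAGGG) 0.2 mM in 90% H2O/10% D2O with 150 mM KCl and 25 mM potassium phosphate, pH 7.0. Compound/quadruplex ratios were 0, 0.5 and 1. Watergate water suppression was used, and imino proton signals were monitored. Oligonucleotide was HPLC-purified.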

HeLa [18] = assay: Induction of apoptosis in human HeLa cells assessed as increase in apoptotic ratio after 24 hrs by annexin V-FITC/propidium iodide staining-based flow cytometric analysis; assay type: functional, cell-based; outline: as §5
Homo sapiens [19] = species on record: Homo sapiens; assay: Stabilization of HTG21mu G-quadruplex DNA at 15 uM by PCR-stop assay
Outline: (§6)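 PCR-stop on forward primer HTG21 or mutant HTG21mu with reverse primer RevHTG21, each primer 0.4 µM. Mixes contained 0.2 mM dNTP and 1.5 U Taq in 1× Thermopol buffer (20 mM Tris–HCl, 10 mM KCl, 10 mM (NH4)2SO4, 2 mM MgSO4, 0.1% Triton X-100, pH 8.8). Ligand was tested at 0–15 µM. Products were resolved by electrophoresis and imaged under UV.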

Homo sapiens [20] = species on record: Homo sapiens; assay: Stabilization of HTG21 G-quadruplex DNA at 2.5 to 15 uM by PCR-stop assay; outline: as §6

Row | IC50 (A549) | IC50 (MCF7) | IC50 (HeLa [4]) | SMILES | Activity (A549) | IC50 [1] | Activity (SGC-7901) | Activity (HeLa [2]) | Activity (MCF7) | Activity (HeLa [3]) | Activity (HeLa [4]) | other results
1 | 80.5 µM | > 100 µM | > 100 µM | O=C(CN1CCOCC1)Nc1ccc2oc3ccc(NC(=O)CN4CCOCC4)cc3c(=O)c2c1 | Dose-dependent effect | 84.9 µM | Dose-dependent effect | Dose-dependent effect | Dose-dependent effect | Dose-dependent effect | Dose-dependent effect | 
2 | 18.7 µM | 23 µM | 13.2 µM | CN(C)CC(=O)Nc1ccc2oc3ccc(NC(=O)CN(C)C)cc3c(=O)c2c1 | Dose-dependent effect | 17.3 µM | Dose-dependent effect | Dose-dependent effect | Dose-dependent effect | Dose-dependent effect | Dose-dependent effect | T (Homo sapiens [5]): 60.8 °C; Activity (HeLa [6]): 12.36%; T (Homo sapiens [7]): 70.3 °C; Activity (HeLa [8]): 60.78%; Activity (HeLa [9]): 18.24%; Activity (HeLa [10]): 9.45%; Activity (HeLa [11]): 32.07%; Kb (Homo sapiens [12]): 2.89 ×10⁴ /M; Activity (Homo sapiens [13]): Active; Kb (Calf thymus DNA [14]): 0.46 ×10⁴ /M; Activity (HeLa [15]): 22.69%; Activity (Calf thymus DNA [16]): inactive; Activity (Homo sapiens [17]): Active; Activity (HeLa [18]): Dose-dependent effect; Activity (Homo sapiens [19]): inactive; Activity (Homo sapiens [20]): Active
3 | > 100 µM | 83.9 µM | > 100 µM | O=C(CN1CCCCC1)Nc1ccc2oc3ccc(NC(=O)CN4CCCCC4)cc3c(=O)c2c1 | Dose-dependent effect | 86.7 µM | Dose-dependent effect | Dose-dependent effect | Dose-dependent effect | Dose-dependent effect | Dose-dependent effect | 
4 | 19.9 µM | 26.6 µM | 20.4 µM | CCN(CC)CC(=O)Nc1ccc2oc3ccc(NC(=O)CN(CC)CC)cc3c(=O)c2c1 | Dose-dependent effect | 32.2 µM | Dose-dependent effect | Dose-dependent effect | Dose-dependent effect | Dose-dependent effect | Dose-dependent effect | 
5 | 21.5 µM | 34.9 µM | 48.2 µM | O=C(CN1CCCC1)Nc1ccc2oc3ccc(NC(=O)CN4CCCC4)cc3c(=O)c2c1 | Dose-dependent effect | 35.9 µM | Dose-dependent effect | Dose-dependent effect | Dose-dependent effect | Dose-dependent effect | Dose-dependent effect | 
